Measurements: ChEMBL document CHEMBL1142981, “Identification and synthesis of a novel selective partial PPARdelta agonist with full efficacy on lipid metabolism in vitro and in vivo” (J Med Chem, 2007)

Assays:
[1] = Half life in Sprague-Dawley rat at 0.45 mg/kg, po; assay type: ADME, organism-based; set-up: dose 0.45 mg/kg, route oral; conditions: in vivo
Outline: (§1)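 Male SD rats, single oral dose in 5% ethanol/10% HPCD/phosphate buffer pH 7.5-8.0, n = 8. One animal was killed at each of 5, 15, 30, 60, 90, 120, 240 and 360 min. EDTA plasma was analysed by turbulent-flow LC-MS/MS. Cmax, half-life and oral bioavailability were taken from the plasma curves, with bioavailability using a parallel i.v. arm.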

[2] = target: T1, Peroxisome proliferator-activated receptor alpha (Homo sapiens) (UniProt Q07869); test: Activity at human liver PPAR alpha expressed in HEK293 cells by GAL4 transactivation assay relative to NNC61-4655; assay type: cell-based
T1 sequence (whole entry): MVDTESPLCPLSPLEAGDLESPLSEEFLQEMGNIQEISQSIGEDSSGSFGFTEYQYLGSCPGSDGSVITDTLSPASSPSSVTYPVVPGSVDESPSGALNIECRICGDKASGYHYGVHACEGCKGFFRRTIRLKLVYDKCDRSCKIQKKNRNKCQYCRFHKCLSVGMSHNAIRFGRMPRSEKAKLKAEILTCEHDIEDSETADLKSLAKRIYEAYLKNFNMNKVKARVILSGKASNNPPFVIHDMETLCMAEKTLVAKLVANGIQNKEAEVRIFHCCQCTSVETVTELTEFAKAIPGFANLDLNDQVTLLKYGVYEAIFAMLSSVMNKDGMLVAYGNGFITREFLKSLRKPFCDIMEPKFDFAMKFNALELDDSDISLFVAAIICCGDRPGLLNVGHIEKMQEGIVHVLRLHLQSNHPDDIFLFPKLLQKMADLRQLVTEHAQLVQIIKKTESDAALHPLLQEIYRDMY

[3] = Plasma Cmax in Sprague-Dawley rat at 0.45 mg/kg, po; assay type: ADME, organism-based; set-up: dose 0.45 mg/kg, route oral; outline: as §1
[4] = target: T2, Peroxisome proliferator-activated receptor delta (Homo sapiens, UniProt Q03181)
T2 sequence (Q03181 whole entry): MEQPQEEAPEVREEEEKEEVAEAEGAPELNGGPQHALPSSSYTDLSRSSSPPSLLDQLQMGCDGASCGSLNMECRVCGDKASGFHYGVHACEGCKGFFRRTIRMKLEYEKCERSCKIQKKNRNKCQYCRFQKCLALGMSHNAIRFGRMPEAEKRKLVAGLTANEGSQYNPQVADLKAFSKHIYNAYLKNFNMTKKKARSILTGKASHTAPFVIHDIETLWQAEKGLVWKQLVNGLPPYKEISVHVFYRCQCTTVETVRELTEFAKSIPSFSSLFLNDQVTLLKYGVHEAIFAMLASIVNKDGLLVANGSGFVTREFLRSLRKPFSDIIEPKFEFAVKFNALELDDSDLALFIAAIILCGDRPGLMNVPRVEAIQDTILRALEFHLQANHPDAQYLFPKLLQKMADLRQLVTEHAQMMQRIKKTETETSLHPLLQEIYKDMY

L6 [5] = test: Effect on fatty acid oxidation in rat L6 cells; assay type: functional, cell-based
Outline: (§2)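 Rat L6 myoblasts differentiated 5 days in 2% serum, then treated 42 h with compound (refreshed at 24 h), followed by 6 h with 0.4 mM palmitate containing [9,10-3H]-palmitic acid on 2% fatty-acid-free BSA. Stopped with 10% TCA; released 3H-H2O collected by overnight equilibration at 50 °C and counted.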

[6] = target: T3, Peroxisome proliferator-activated receptor gamma (Homo sapiens, UniProt P37231); assay type: cell-based, HEK293
T3 sequence (P37231 whole entry): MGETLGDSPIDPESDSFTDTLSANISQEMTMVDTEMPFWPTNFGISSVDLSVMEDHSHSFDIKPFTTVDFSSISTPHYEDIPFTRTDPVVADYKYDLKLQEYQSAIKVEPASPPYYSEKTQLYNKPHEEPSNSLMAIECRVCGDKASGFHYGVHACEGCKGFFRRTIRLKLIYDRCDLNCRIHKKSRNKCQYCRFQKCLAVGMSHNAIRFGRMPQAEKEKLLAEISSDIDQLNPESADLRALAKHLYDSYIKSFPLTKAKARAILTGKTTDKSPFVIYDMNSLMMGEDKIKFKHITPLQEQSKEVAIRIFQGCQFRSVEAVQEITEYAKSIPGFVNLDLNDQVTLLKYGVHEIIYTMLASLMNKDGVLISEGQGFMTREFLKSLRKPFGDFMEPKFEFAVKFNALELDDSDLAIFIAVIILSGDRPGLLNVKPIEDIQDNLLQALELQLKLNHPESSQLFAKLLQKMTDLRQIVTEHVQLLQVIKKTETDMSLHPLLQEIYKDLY

[7] = target: T4, Peroxisome proliferator-activated receptor alpha (Homo sapiens, UniProt Q07869); test: Activity at human liver PPAR alpha expressed in HEK293 cells by PPAR-GAL4 transactivation assay; assay type: cell-based
T4 sequence (Q07869 whole entry): T1 sequence (whole entry)

L6 [8] = test: Effect on increase in fatty acid oxidation in rat L6 cells relative to GW-501516; assay type: functional; set-up: concentration or dose not given beside the values; outline: as §2
[9] = Half life in Sprague-Dawley rat at 2.35 mg/kg, po; assay type: ADME, organism-based; set-up: dose 2.35 mg/kg, route oral; conditions: in vivo
Outline: (§3)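 Male SD rats dosed once i.v. or p.o. (n = 8 per route), vehicle 5% ethanol, 10% HPCD, phosphate buffer pH 7.5-8.0. One animal sacrificed at each of 5, 15, 30, 60, 90, 120, 240 and 360 min; EDTA plasma analysed by high turbulence LC-MS/MS. Each data point represents one animal.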

[10] = Volume of distribution in Sprague-Dawley rat at 1.18 mg/kg, iv; assay type: ADME, organism-based; set-up: dose 1.18 mg/kg, route intravenous; conditions: in vivo, read-out: Vss
Outline: (§4)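 Male SD rats received a single p.o. or i.v. dose (n = 8 per route) in 5% ethanol, 10% HPCD and phosphate buffer, pH 7.5-8.0. At 5, 15, 30, 60, 90, 120, 240 and 360 min one rat was sacrificed per time point. EDTA plasma was assayed by high turbulence LC-MS/MS. Cmax and bioavailability were taken from oral dosing; volume of distribution is at steady state.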

[11] = Clearance in Sprague-Dawley rat at 1.18 mg/kg, iv; assay type: ADME, organism-based; set-up: dose 1.18 mg/kg, route intravenous; conditions: in vivo; outline: as §3
[12] = Plasma Cmax in Sprague-Dawley rat at 2.35 mg/kg, po; assay type: ADME, organism-based; set-up: dose 2.35 mg/kg, route oral; outline: as §4
[13] = Oral bioavailability in Sprague-Dawley rat at 2.35 mg/kg; assay type: ADME, organism-based; conditions: in vivo; outline: as §4

| half-life [1] [h] | Cmax [3] [ng/mL] | SMILES | Efficacy [2] [%] | EC50 [4] [nM] | EC50 (L6 [5]) [nM] | EC50 [6] [nM] | EC50 [7] [nM] | Activity (L6 [8]) [%] | half-life [9] [h] | Vd [10] [L/kg] | clearance [11] [mL/min/kg] | Cmax [12] [ng/mL] | bioavailability [13] [%] |
| --- | --- | --- | --- | --- | --- | --- | --- | --- | --- | --- | --- | --- | --- |
| 2.55 | 419 | O=C(O)Cc1cccc(OCC=C(c2ccc(Br)cc2)c2ccc(Br)cc2)c1 | > 19 | 830 | 224 | > 10000 | > 10000 | 78 |  |  |  |  |  |
|  |  | Cc1cc(SCC=C(c2ccc(Br)cc2)c2ccc(Br)cc2)ccc1OCC(=O)O | > 22 | 17 | 3 | > 10000 | > 10000 | 75 | 2.52 | 0.9 | 10 | 887 | 95 |
